Consider one compound from ChEMBL document CHEMBL4373680, “Small antibacterial molecules highly active against drug-resistant Staphylococcus aureus” (Medchemcomm, 2019).

The nature of data set [1]: Ratio of EC50 for dog MDCK cells to MIC for vancomycin-resistant Staphylococcus aureus clinical isolate 1. It is filed as toxicity.
A short description of data set [2]: Selectivity index, ratio of HC50 for human erythrocytes to MIC for methicillin-resistant Staphylococcus aureus ATCC 33591. Format: toxicity. As to conditions: read-out: Selectivity Index.
Data set [3] can be described thus: Selectivity index, ratio of HC50 for human erythrocytes to MIC for Escherichia coli MTCC 443. Format: toxicity. As to conditions: read-out: Selectivity Index.
The subject of data set [4] is Staphylococcus aureus. Briefly: Antibacterial activity against Staphylococcus aureus ATCC 33591 using compound preincubated with human 50% plasma for 3 hrs and measured after 24 hrs by tecan-plate reader analysis. Format: functional. The essentials:
(§1)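 Compound mixed 1:1 with human plasma, human serum or mouse liver homogenate (50%) and held 3 h at 37 °C. Saline and PBS incubations served as controls. Mixtures two-fold diluted (saline for plasma/serum, PBS for homogenate), then MRSA ATCC33591 (~10⁵ CFU/mL in MHB) added.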

Data set [5] relates to Acinetobacter baumannii. Briefly: Antibacterial activity against Acinetobacter baumannii MTCC 1425 after 24 hrs by tecan plate reader analysis. It is filed as functional. To be noted: MTCC 1425, 24 h. The method, boiled down:
(§2)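 Broth microdilution MIC. Glycerol stocks grown on MacConkey agar 24 h at 37 °C, then a single colony in nutrient broth 6 h to mid-log (~10⁸ CFU/mL). Cells diluted to 10⁵ CFU/mL in Mueller Hinton broth and added to two-fold compound dilutions. Incubated 24 h at 37 °C, OD600 read. Triplicate wells, experiment run twice.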

The subject of data set [6] is MDCK. Briefly: Cytotoxicity against dog MDCK cells assessed as cell survival at 32 ug/ml after 24 hrs by calcein AM/propidium iodide staining based fluorescence microscopy analysis. The arrangement: species or system Canis lupus familiaris. The essentials:
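MDCK at about 10⁴ cells/well exposed to 32 µg/mL compound for 24 h at 37 °C, 5% CO₂. Untreated and 0.1 vol% Triton-X controls. Stained with calcein AM (2 µM) and PI (4.5 µM) for 15 min at 37 °C, PBS-washed, imaged by fluorescence microscopy at 50×.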

For data set [7], the system named is Staphylococcus aureus. Briefly: Induction of membrane depolarization in Staphylococcus aureus ATCC 33591 assessed as increase in fluorescence intensity measured upto 28 mins by DiSC3 staining based fluorescence spectroscopic technique. Format: functional, organism-based. The method, boiled down: (§3)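 Mid-log MRSA washed in 5 mM HEPES pH 7.4 and resuspended in 1:1:1 HEPES (5 mM), glucose (5 mM) and KCl (100 mM). Loaded with DiSC3(5) at 2 µM final, 30 min in the dark. Baseline fluorescence (ex 622/em 670 nm) read 4 min, compound added, monitored to 28 min. Water control; triplicates averaged.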

Data set [8] relates to Staphylococcus aureus. Briefly: Antibacterial activity against Staphylococcus aureus ATCC 33591 using compound preincubated with human 50% serum for 3 hrs and measured after 24 hrs by tecan-plate reader analysis. Format: functional. The method, boiled down:
as §1

Data set [9] relates to Staphylococcus aureus. Briefly: Bactericidal activity against metabolically inactive stationary phase of methicillin-resistant Staphylococcus aureus ATCC 33591 assessed as bacterial killing at 32 ug/ml incubated for 6 hrs followed by plating on agar plate for 24 hrs by visual counting analysis relative to control. Format: functional.
Data set [10] deals with Staphylococcus aureus. Briefly: Antibacterial activity against methicillin-resistant Staphylococcus aureus ATCC 33591 after 24 hrs by tecan plate reader analysis. It is filed as functional. To be noted: ATCC 33591, 24 h. The essentials:
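Colony grown 24 h on NB agar at 37 °C, then 6 h in nutrient broth to mid-log (10⁸ CFU/mL by drop plating), diluted to 10⁵ CFU/mL in Mueller Hinton broth; added 9:1 to two-fold serial compound dilutions in MHB. Incubated 24 h, 37 °C; OD600 read. Triplicate per concentration, experiment run twice; MIC taken from the range of triplicate OD values.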

Data set [11] deals with Staphylococcus aureus. Briefly: Induction of membrane depolarization in Staphylococcus aureus R3545 assessed as increase in fluorescence intensity measured upto 28 mins by DiSC3 staining based fluorescence spectroscopic technique. Format: functional, organism-based. The method, boiled down: as §3
For data set [12], the system named is Staphylococcus aureus. Briefly: Ratio of MIC for Staphylococcus aureus ATCC 33591 using compound preincubated with mouse 50% liver homogenate for 3 hrs to MIC for Staphylococcus aureus ATCC 33591 using non-treated compound. Format: functional, organism-based. The essentials:
as §1

Data set [13] deals with MDCK. Briefly: Cytotoxicity against dog MDCK cells up to 128 ug/ml after 24 hrs by alamar blue assay. It is filed as cell-based, Canis lupus familiaris. The essentials:
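About 10⁴ cells/well in DMEM with 10% FBS. Medium replaced with two-fold compound dilutions and incubated 24 h at 37 °C, 5% CO₂. Alamar Blue added for a further 4 h, absorbance 570 nm (600 nm reference). Viability normalized to untreated and 0.1% Triton-X wells. Triplicates; sigmoidal fit gives the 50% viability concentration.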

The subject of data set [14] is Escherichia coli. Briefly: Antibacterial activity against Escherichia coli MTCC 443 after 24 hrs by tecan plate reader analysis. It is filed as functional. To be noted: MTCC 443, 24 h. The method, boiled down:
as §2

The test system of data set [15] is Staphylococcus aureus. Briefly: Antibacterial activity against Staphylococcus aureus ATCC 33591 using compound preincubated with mouse 50% liver homogenate for 3 hrs and measured after 24 hrs by tecan-plate reader analysis. Format: functional. As to conditions: ATCC 33591, Liver. The method, boiled down:
as §1

The subject of data set [16] is Staphylococcus aureus. Briefly: Bactericidal activity against planktonic phase of methicillin-resistant Staphylococcus aureus ATCC 33591 assessed as log reduction in bacterial colony forming units at 16 ug/ml incubated for 6 hrs followed by plating on agar plate for 24 hrs by time-kill kinetic assay. Format: functional. The essentials: (§4)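 Time-kill: 6 h mid-log culture diluted to 10⁵ CFU/mL in MHB, incubated at 37 °C with compound at […]; 0.9% saline control. Aliquots at 1, 2, 4, 6, 8 and 12 h ten-fold diluted in saline, plated on NB agar 24 h at 37 °C; colonies counted, log scale.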

Data set [17] concerns Staphylococcus aureus. Briefly: Bactericidal activity against planktonic phase of methicillin-resistant Staphylococcus aureus R3545 assessed as log reduction in bacterial colony forming units at 32 ug/ml incubated for 12 hrs followed by plating on agar plate for 24 hrs by time-kill kinetic assay. Format: functional. The essentials:
as §4

Data set [18] concerns Staphylococcus aureus. Briefly: Bactericidal activity against planktonic phase of methicillin-resistant Staphylococcus aureus ATCC 33591 assessed as log reduction in bacterial colony forming units at 32 ug/ml incubated for 8 hrs followed by plating on agar plate for 24 hrs by time-kill kinetic assay. It is filed as functional. The essentials: as §4
The subject of data set [19] is Staphylococcus aureus. Briefly: Antibiofilm activity against Staphylococcus aureus R3545 assessed as reduction in biofilm biomass at 16 to 64 ug/ml incubated for 24 hrs followed by plating on agar plate for 24 hrs by crystal violet staining assay relative to control. It is filed as functional. The method, boiled down: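 Coverslip biofilms grown 24 h at 37 °C in nutrient broth with 1% glucose and 1% NaCl, then treated with compound for 24 h. PBS-washed and air-dried, stained with 0.1% w/v crystal violet for 5-10 min, washed, stain recovered in 95% ethanol, OD 522 nm read. Two experiments, mean with standard deviation.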

Data set [20] deals with Staphylococcus aureus. Briefly: Induction of membrane permeabilization in Staphylococcus aureus R3545 assessed as increase in fluorescence intensity measured upto 28 mins by propidium iodide staining based fluorescence spectroscopic technique. Format: functional, organism-based. The method, boiled down:
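Mid-log MRSA washed in 5 mM HEPES and resuspended in 1:1 HEPES (5 mM) and glucose (5 mM). Propidium iodide added at 10 µM final. Baseline fluorescence (ex 535/em 617 nm) read 4 min, compound in water added, read to 28 min. Water control; triplicates averaged.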

`CCCCCCNC(=O)C[N+](C)(CCO)CCCCCCCCCCCC[N+](C)(CCO)CC(=O)NCCCCCC.O=C([O-])C(F)(F)F.O=C([O-])C(F)(F)F` (stereo not given): the results for the selectivity ratio in data set [1], in [2] and in data set [3] were 94 to 97, 577 and 288, respectively. For the same compound, the MIC is 4 mg/L in data set [4]; 64 mg/L in [5]; 4 mg/L in data set [8]; 1 to 2 mg/L in [10]; 2 mg/L in [14]; 4 mg/L in [15]. Besides, the Activity result is “Non-Toxic” in data set [6]; “Dose-dependent effect” in [7]; above 99% in data set [9]; “Dose-dependent effect” in data set [11]; “Non-Toxic” in data set [13]; above 2 log10CFU/ml in data set [16]. Besides, the Activity in [17] was 6 log10CFU/ml; in data set [18], 5 log10CFU/ml; in data set [20] it was “Dose-dependent effect”. For the same compound, the Ratio in [12] came out at 2. In [19], the “inhibition (INH)” value came to 80%.

One may read the MIC as the lowest concentration that inhibits growth of the organism. Low values mean inhibition by little substance, high ones a need for much substance.
